Test results as given in ChEMBL document CHEMBL1154922, “Rapid P1 SAR of brain penetrant tertiary carbinamine derived BACE inhibitors” (Bioorg Med Chem Lett, 2010).
The source made the active and inactive calls. No cut-off for these calls is given here.

Tests used:
[1] = molecular target: Beta-secretase 1 (Homo sapiens) (UniProt P56817); experiment: Inhibition of BACE1-mediated production of secreted beta-secretase amino terminal fragment
How it was run: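 Cell-based sAPP_NF assay: cells express APP carrying the NF mutation, and secreted sAPP is the read-out. IC50 is given as mean ± deviation.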

[2] = molecular target: Beta-secretase 1 (Homo sapiens) (UniProt P56817); experiment: Inhibition of BACE1 at pH 6.5
How it was run: (§1)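 Enzymatic BACE-1 inhibition assay run at the pH given in each line. Potency is reported as the inflection point (IP), in nM.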

Rhesus monkey [3] = experiment: Reduction in CSF amyloid beta40 level in cisterna magna ported Rhesus monkey at 5 mg/kg, po co-administered with CYP inhibitor ritonavir 10 mg/kg, po measured after 4 hrs by sandwich ELISA; type: functional, organism-based; conditions: Macaca mulatta
[4] = Plasma concentration in Rhesus monkey at 15 mg/kg, po co-administered with CYP inhibitor ritonavir 10 mg/kg, po after 4 hrs; type: ADME, organism-based, Macaca mulatta
How it was run: (§2)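 In a satellite PK experiment, rhesus monkeys (n = 3) received the test article at the stated dose together with 10 mpk ritonavir. Plasma levels (µM) were measured at 4 h and 24 h and averaged with standard deviations. Values below the limit of quantitation are marked BLQ.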

[5] = molecular target: ATP-dependent translocase ABCB1 (Homo sapiens, UniProt P08183); experiment: Inhibition of human P-glycoprotein assessed as PGP ratio
ATP-dependent translocase ABCB1, sequence (P08183 whole entry): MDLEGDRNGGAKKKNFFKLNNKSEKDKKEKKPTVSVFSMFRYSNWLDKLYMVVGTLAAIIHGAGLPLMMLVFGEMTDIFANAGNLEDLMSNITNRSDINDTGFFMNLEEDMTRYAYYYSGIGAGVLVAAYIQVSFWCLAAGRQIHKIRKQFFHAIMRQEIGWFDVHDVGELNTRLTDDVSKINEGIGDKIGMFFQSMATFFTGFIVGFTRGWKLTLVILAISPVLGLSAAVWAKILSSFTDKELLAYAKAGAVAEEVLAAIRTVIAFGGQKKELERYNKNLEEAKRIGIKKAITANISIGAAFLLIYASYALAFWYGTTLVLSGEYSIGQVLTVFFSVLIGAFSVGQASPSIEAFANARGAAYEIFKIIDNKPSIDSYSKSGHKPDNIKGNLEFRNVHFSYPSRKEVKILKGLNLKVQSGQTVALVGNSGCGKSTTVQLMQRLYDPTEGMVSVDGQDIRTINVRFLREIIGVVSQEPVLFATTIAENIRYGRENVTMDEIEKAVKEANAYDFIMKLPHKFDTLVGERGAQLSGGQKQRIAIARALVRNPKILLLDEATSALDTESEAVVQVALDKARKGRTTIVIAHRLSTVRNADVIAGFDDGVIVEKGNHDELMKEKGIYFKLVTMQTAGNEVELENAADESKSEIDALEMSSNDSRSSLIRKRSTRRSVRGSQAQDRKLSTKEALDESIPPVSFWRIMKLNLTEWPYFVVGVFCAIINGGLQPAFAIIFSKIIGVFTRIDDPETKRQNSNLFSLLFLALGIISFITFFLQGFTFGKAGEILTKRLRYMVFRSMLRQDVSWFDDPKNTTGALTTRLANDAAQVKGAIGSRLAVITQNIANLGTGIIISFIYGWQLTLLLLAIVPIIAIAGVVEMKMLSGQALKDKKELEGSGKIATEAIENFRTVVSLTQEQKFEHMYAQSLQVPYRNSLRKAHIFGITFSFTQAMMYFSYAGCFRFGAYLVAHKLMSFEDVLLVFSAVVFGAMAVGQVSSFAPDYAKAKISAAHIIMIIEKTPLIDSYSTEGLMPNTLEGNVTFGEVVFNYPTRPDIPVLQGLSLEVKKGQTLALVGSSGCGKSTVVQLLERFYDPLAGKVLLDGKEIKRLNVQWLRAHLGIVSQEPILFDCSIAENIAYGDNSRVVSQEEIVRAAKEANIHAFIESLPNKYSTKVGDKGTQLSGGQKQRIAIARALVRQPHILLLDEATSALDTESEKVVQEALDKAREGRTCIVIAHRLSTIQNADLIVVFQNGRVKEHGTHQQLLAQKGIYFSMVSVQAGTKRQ

[6] = Plasma concentration in Rhesus monkey at 15 mg/kg, po co-administered with CYP inhibitor ritonavir 10 mg/kg, po after 24 hrs; type: ADME, organism-based, Macaca mulatta; how it was run: as §2
Rhesus monkey [7] = experiment: Reduction in CSF amyloid beta42 level in cisterna magna ported Rhesus monkey at 15 mg/kg, po co-administered with CYP inhibitor ritonavir 10 mg/kg, po measured after 4 hrs by sandwich ELISA; type: functional, organism-based; conditions: Macaca mulatta
[8] = Plasma concentration in Rhesus monkey at 5 mg/kg, po co-administered with CYP inhibitor ritonavir 10 mg/kg, po after 4 hrs; type: ADME, organism-based, Macaca mulatta; how it was run: as §2
Mus musculus = species on record: Mus musculus; experiment: Inhibition of mouse P-glycoprotein assessed as PGP ratio
Rhesus monkey [9] = experiment: Reduction in CSF soluble APPbeta level in cisterna magna ported Rhesus monkey at 15 mg/kg, po co-administered with CYP inhibitor ritonavir 10 mg/kg, po measured after 4 hrs by sandwich ELISA; type: functional, organism-based; conditions: Macaca mulatta
Rhesus monkey [10] = experiment: Plasma concentration in Rhesus monkey at 5 mg/kg, po co-administered with CYP inhibitor ritonavir 10 mg/kg, po after 24 hrs; type: ADME, organism-based, Macaca mulatta; conditions: in vivo, BLD = below limit of detection; how it was run: as §2
[11] = molecular target: Beta-secretase 1 (Homo sapiens) (UniProt P56817); experiment: Inhibition of BACE1 at pH 4.5; how it was run: as §1
Rhesus monkey [12] = experiment: Reduction in CSF amyloid beta40 level in cisterna magna ported Rhesus monkey at 15 mg/kg, po co-administered with CYP inhibitor ritonavir 10 mg/kg, po measured after 24 hrs by sandwich ELISA; type: functional, organism-based; conditions: Macaca mulatta
[13] = Partition coefficient, log P of the compound; type: physicochemical; conditions: octanol/water
Rhesus monkey [14] = experiment: Reduction in CSF soluble APPbeta level in cisterna magna ported Rhesus monkey at 15 mg/kg, po co-administered with CYP inhibitor ritonavir 10 mg/kg, po measured after 4 hrs by sandwich ELISA; conditions: Macaca mulatta
Rhesus monkey [15] = experiment: Reduction in CSF amyloid beta40 level in cisterna magna ported Rhesus monkey at 15 mg/kg, po co-administered with CYP inhibitor ritonavir 10 mg/kg, po measured after 4 hrs by sandwich ELISA; type: functional, organism-based; conditions: Macaca mulatta
Rhesus monkey [16] = experiment: Reduction in CSF amyloid beta42 level in cisterna magna ported Rhesus monkey at 15 mg/kg, po co-administered with CYP inhibitor ritonavir 10 mg/kg, po measured after 4 hrs by sandwich ELISA; conditions: Macaca mulatta
[17] = Ratio of drug level in brain to plasma in transgenic mouse at 30 mg/kg, ip; conditions: brain and plasma

Beta-secretase 1 (Homo sapiens), sequence (P56817 whole entry, the tested form may be a part): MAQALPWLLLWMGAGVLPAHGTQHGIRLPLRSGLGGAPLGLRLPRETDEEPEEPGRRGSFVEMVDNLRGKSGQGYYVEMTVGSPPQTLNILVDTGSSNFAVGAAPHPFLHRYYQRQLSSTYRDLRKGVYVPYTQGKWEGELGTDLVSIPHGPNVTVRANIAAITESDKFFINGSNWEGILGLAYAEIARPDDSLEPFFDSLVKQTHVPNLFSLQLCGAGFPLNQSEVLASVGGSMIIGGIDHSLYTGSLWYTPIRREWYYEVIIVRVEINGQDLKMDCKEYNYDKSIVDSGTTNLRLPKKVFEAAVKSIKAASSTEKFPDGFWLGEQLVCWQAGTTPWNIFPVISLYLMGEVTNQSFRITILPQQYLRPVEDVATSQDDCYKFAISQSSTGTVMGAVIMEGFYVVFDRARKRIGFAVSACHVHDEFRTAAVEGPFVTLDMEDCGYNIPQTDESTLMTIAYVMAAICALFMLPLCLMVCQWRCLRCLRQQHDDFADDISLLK

IP [1] [nM] | IP [2] [nM] | SMILES | also measured
1100 | 119 | COCCN(C[C@H]1C[C@@H]1C)c1cc(-c2nnc([C@](C)(N)Cc3ccc4c(c3)OCO4)o2)c(Cl)c(N(C)S(C)(=O)=O)n1 | –
4320 | 65 | COCCN(C[C@H]1C[C@@H]1C)c1cc(-c2nnc([C@](C)(N)Cc3cccc(Cl)c3)o2)c(Cl)c(N(C)S(C)(=O)=O)n1 | –
> 2200 | 1300 | CCCC[C@@](C)(N)c1nnc(-c2cc(N(CCOC)C[C@H]3C[C@@H]3C)nc(N(C)S(C)(=O)=O)c2Cl)o1 | –
15 | 2 | COCCN(C[C@H]1C[C@@H]1C)c1cc(-c2nnc([C@](C)(N)Cc3ccc(F)cc3)o2)c(Cl)c(N(C)S(C)(=O)=O)n1 | Activity (Rhesus monkey [3]): Active; concentration at 4 h [4]: 2.34 µM; Ratio [5]: 1.1; concentration at 24 h [6]: 0.03 µM; Activity (Rhesus monkey [7]): Active; concentration at 4 h [8]: 1.31 µM; Ratio (Mus musculus): 1.9; Activity (Rhesus monkey [9]): Active; Cp (Rhesus monkey [10]): BLD
195 | 15 | COCCN(C[C@H]1C[C@@H]1C)c1cc(-c2nnc([C@](C)(N)Cc3ccccc3F)o2)c(Cl)c(N(C)S(C)(=O)=O)n1 | –
304 | 17 | COCCN(C[C@H]1C[C@@H]1C)c1cc(-c2nnc([C@](C)(N)Cc3cccc(F)c3)o2)c(Cl)c(N(C)S(C)(=O)=O)n1 | –
– | > 600000 | COCCN(C[C@H]1C[C@@H]1C)c1cc(-c2nnc([C@](C)(N)Cc3ccc(Br)cc3Br)o2)c(Cl)c(N(C)S(C)(=O)=O)n1 | –
320 | 4 | COCCN(C[C@H]1C[C@@H]1C)c1cc(-c2nnc([C@](C)(N)Cc3ccc(Cl)cc3)o2)c(Cl)c(N(C)S(C)(=O)=O)n1 | –
– | 1500 | COCCN(C[C@H]1C[C@@H]1C)c1cc(-c2nnc([C@](C)(N)Cc3cccc(OC)c3)o2)c(Cl)c(N(C)S(C)(=O)=O)n1 | –
– | 1400 | COCCN(C[C@H]1C[C@@H]1C)c1cc(-c2nnc([C@](C)(N)Cc3ccc(OC)nc3)o2)c(Cl)c(N(C)S(C)(=O)=O)n1 | –
– | 9900 | COCCN(C[C@H]1C[C@@H]1C)c1cc(-c2nnc([C@](C)(N)Cc3ccnc(OC)c3)o2)c(Cl)c(N(C)S(C)(=O)=O)n1 | –
– | 3500 | COCCN(C[C@H]1C[C@@H]1C)c1cc(-c2nnc([C@](C)(N)Cc3ccccc3OC)o2)c(Cl)c(N(C)S(C)(=O)=O)n1 | –
4300 | 180 | COCCN(C[C@H]1C[C@@H]1C)c1cc(-c2nnc([C@](C)(N)Cc3ccc(OC)cc3)o2)c(Cl)c(N(C)S(C)(=O)=O)n1 | –
– | 49000 | COCCN(C[C@H]1C[C@@H]1C)c1cc(-c2nnc([C@](C)(N)Cc3ncco3)o2)c(Cl)c(N(C)S(C)(=O)=O)n1 | –
1930 | 142 | COCCN(C[C@H]1C[C@@H]1C)c1cc(-c2nnc([C@](C)(N)Cc3ccoc3)o2)c(Cl)c(N(C)S(C)(=O)=O)n1 | –
46 | 5 | COCCN(C[C@H]1C[C@@H]1C)c1cc(-c2nnc([C@](C)(N)Cc3ccccc3)o2)c(Cl)c(N(C)S(C)(=O)=O)n1 | concentration at 4 h [4]: 3.36 µM; IP [11]: 0.4 nM; Ratio [5]: 1.9; concentration at 24 h [6]: 0.1 µM; Activity (Rhesus monkey [12]): Active; logP [13]: > 3.2; Activity (Rhesus monkey [14]): Active; Activity (Rhesus monkey [15]): Active; Activity (Rhesus monkey [16]): Active; Kp [17]: 9; Ratio (Mus musculus): 2.3
> 6700 | 340 | COCCN(C[C@H]1C[C@@H]1C)c1cc(-c2nnc([C@](C)(N)Cc3ccccc3Cl)o2)c(Cl)c(N(C)S(C)(=O)=O)n1 | –
3190 | 375 | COCCN(C[C@H]1C[C@@H]1C)c1cc(-c2nnc([C@](C)(N)Cc3ccco3)o2)c(Cl)c(N(C)S(C)(=O)=O)n1 | –
– | 29000 | COCCN(C[C@H]1C[C@@H]1C)c1cc(-c2nnc([C@](C)(N)Cc3cc(Br)c(F)cc3Br)o2)c(Cl)c(N(C)S(C)(=O)=O)n1 | –
